Reference: ChEMBL document CHEMBL3124926, “Identification of highly efficacious glucocorticoid receptor agonists with a potential for reduced clinical bone side effects” (J Med Chem, 2014)

Columns and labels:
Mus musculus [1] = assay: Toxicity in collagen-induced B10.RIII mouse arthritis model assessed as change in femur cortical thickness at 30 mg/kg, po qd for 35 days relative to 30% cremophor-treated control; format: organism-based; set-up: dose 30 mg/kg, route oral; details: in vivo, 840 h
Method in brief: (§1)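 Female B10.RIII mice were immunized with porcine type II collagen in complete Freund's adjuvant, enrolled at arthritis onset (10/group), and dosed orally once daily for five weeks in 30% cremophor vehicle. Four paws were scored 1–4 (max 16), as AUC. Serum biomarkers were taken at day 35. Femur cortical thickness was measured by microCT in non-immunized, age-matched mice dosed identically.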

Mus musculus [2] = assay: Toxicity in collagen-induced B10.RIII mouse arthritis model assessed as change in femur cortical thickness at 3 mg/kg, po qd for 35 days relative to 30% cremophor-treated control; format: organism-based; set-up: dose 3 mg/kg, route oral; details: in vivo, 840 h; method in brief: as §1
Mus musculus [3] = assay: Toxicity in collagen-induced B10.RIII mouse arthritis model assessed as change in femur cortical thickness at 30 mg/kg, po qd for 35 days relative to 1% methylcellulose-treated control; format: organism-based; set-up: dose 30 mg/kg, route oral; details: in vivo, 840 h
Method in brief: (§2)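 Female B10.RIII mice were immunized at 12–15 weeks with porcine type II collagen emulsified in complete Freund's adjuvant (100 μg intradermal, tail base). Animals were enrolled at first arthritis signs, 10 per group, and dosed orally once daily for five weeks in 1% methylcellulose. Paws were scored 1–4 each (max 16), with AUC taken. Serum was collected at day 35. Femur cortical thickness was measured by microCT in non-immunized, age-matched mice given the same dosing.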

Mus musculus [4] = assay: Toxicity in collagen-induced B10.RIII mouse arthritis model assessed as change in femur cortical thickness at 3 mg/kg, po qd for 35 days relative to 1% methylcellulose-treated control; format: organism-based; set-up: dose 3 mg/kg, route oral; details: in vivo, 840 h; method in brief: as §2
Mus musculus [5] = assay: Toxicity in collagen-induced B10.RIII mouse arthritis model assessed as change in insulin level at 30 mg/kg, po qd for 35 days relative to 30% cremophor-treated control; format: organism-based; set-up: dose 30 mg/kg, route oral; details: in vivo, 840 h; method in brief: as §1
Mus musculus [6] = assay: Toxicity in collagen-induced B10.RIII mouse arthritis model assessed as change in insulin level at 3 mg/kg, po qd for 35 days relative to 30% cremophor-treated control; format: organism-based; set-up: dose 3 mg/kg, route oral; details: in vivo, 840 h; method in brief: as §1
Mus musculus [7] = assay: Toxicity in collagen-induced B10.RIII mouse arthritis model assessed as change in insulin level at 30 mg/kg, po qd for 35 days relative to 1% methylcellulose-treated control; format: organism-based; set-up: dose 30 mg/kg, route oral; details: in vivo, 840 h; method in brief: as §2
Mus musculus [8] = assay: Toxicity in collagen-induced B10.RIII mouse arthritis model assessed as change in insulin level at 3 mg/kg, po qd for 35 days relative to 1% methylcellulose-treated control; format: organism-based; set-up: dose 3 mg/kg, route oral; details: in vivo, 840 h; method in brief: as §2
Mus musculus [9] = assay: Toxicity in collagen-induced B10.RIII mouse arthritis model assessed as change in free fatty acid level at 30 mg/kg, po qd for 35 days relative to 30% cremophor-treated control; format: organism-based; set-up: dose 30 mg/kg, route oral; details: in vivo, 840 h; method in brief: as §1
Mus musculus [10] = assay: Toxicity in collagen-induced B10.RIII mouse arthritis model assessed as change in free fatty acid level at 3 mg/kg, po qd for 35 days relative to 30% cremophor-treated control; format: organism-based; set-up: dose 3 mg/kg, route oral; details: in vivo, 840 h; method in brief: as §1
Mus musculus [11] = assay: Toxicity in collagen-induced B10.RIII mouse arthritis model assessed as change in free fatty acid level at 30 mg/kg, po qd for 35 days relative to 1% methylcellulose-treated control; format: organism-based; set-up: dose 30 mg/kg, route oral; details: in vivo, 840 h; method in brief: as §2
Mus musculus [12] = assay: Toxicity in collagen-induced B10.RIII mouse arthritis model assessed as change in free fatty acid level at 3 mg/kg, po qd for 35 days relative to 1% methylcellulose-treated control; format: organism-based; set-up: dose 3 mg/kg, route oral; details: in vivo, 840 h; method in brief: as §2
Mus musculus [13] = assay: Toxicity in collagen-induced B10.RIII mouse arthritis model assessed as change in triglyceride level at 30 mg/kg, po qd for 35 days relative to 1% methylcellulose-treated control; format: organism-based; set-up: dose 30 mg/kg, route oral; details: in vivo, 840 h; method in brief: as §2
Mus musculus [14] = assay: Toxicity in collagen-induced B10.RIII mouse arthritis model assessed as change in triglyceride level at 3 mg/kg, po qd for 35 days relative to 1% methylcellulose-treated control; format: organism-based; set-up: dose 3 mg/kg, route oral; details: in vivo, 840 h; method in brief: as §2
Mus musculus [15] = assay: Toxicity in collagen-induced B10.RIII mouse arthritis model assessed as change in body fat at 30 mg/kg, po qd for 35 days relative to 30% cremophor-treated control; format: organism-based; set-up: dose 30 mg/kg, route oral; details: in vivo, 840 h; method in brief: as §1
Mus musculus [16] = assay: Toxicity in collagen-induced B10.RIII mouse arthritis model assessed as change in body fat at 3 mg/kg, po qd for 35 days relative to 30% cremophor-treated control; format: organism-based; set-up: dose 3 mg/kg, route oral; details: in vivo, 840 h; method in brief: as §1
Mus musculus [17] = assay: Toxicity in collagen-induced B10.RIII mouse arthritis model assessed as change in body fat at 30 mg/kg, po qd for 35 days relative to 1% methylcellulose-treated control; format: organism-based; set-up: dose 30 mg/kg, route oral; details: in vivo, 840 h; method in brief: as §2
Mus musculus [18] = assay: Toxicity in collagen-induced B10.RIII mouse arthritis model assessed as change in body fat at 3 mg/kg, po qd for 35 days relative to 1% methylcellulose-treated control; format: organism-based; set-up: dose 3 mg/kg, route oral; details: in vivo, 840 h; method in brief: as §2
Mus musculus [19] = assay: Toxicity in collagen-induced B10.RIII mouse arthritis model assessed as change in AUC at 30 mg/kg, po qd for 35 days relative to 30% cremophor-treated control; format: organism-based; set-up: dose 30 mg/kg, route oral; details: in vivo, 840 h; method in brief: as §1
Mus musculus [20] = assay: Toxicity in collagen-induced B10.RIII mouse arthritis model assessed as change in AUC at 3 mg/kg, po qd for 35 days relative to 30% cremophor-treated control; format: organism-based; set-up: dose 3 mg/kg, route oral; details: in vivo, 840 h; method in brief: as §1
Mus musculus [21] = assay: Toxicity in collagen-induced B10.RIII mouse arthritis model assessed as change in AUC at 30 mg/kg, po qd for 35 days relative to 1% methylcellulose-treated control; format: organism-based; set-up: dose 30 mg/kg, route oral; details: in vivo, 840 h; method in brief: as §2
Mus musculus [22] = assay: Toxicity in collagen-induced B10.RIII mouse arthritis model assessed as change in AUC at 3 mg/kg, po qd for 35 days relative to 1% methylcellulose-treated control; format: organism-based; set-up: dose 3 mg/kg, route oral; details: in vivo, 840 h; method in brief: as §2
[23] = target: T1, Glucocorticoid receptor (Homo sapiens) (UniProt P04150); assay: Agonist activity at glucocorticoid receptor in human […] cells assessed as suppression of vitamin D-induced osteocalcin production at 2 uM after 48 hrs by Gla-type osteocalcin ELISA relative to dexomethasone; format: cell-based
T1 sequence (whole entry): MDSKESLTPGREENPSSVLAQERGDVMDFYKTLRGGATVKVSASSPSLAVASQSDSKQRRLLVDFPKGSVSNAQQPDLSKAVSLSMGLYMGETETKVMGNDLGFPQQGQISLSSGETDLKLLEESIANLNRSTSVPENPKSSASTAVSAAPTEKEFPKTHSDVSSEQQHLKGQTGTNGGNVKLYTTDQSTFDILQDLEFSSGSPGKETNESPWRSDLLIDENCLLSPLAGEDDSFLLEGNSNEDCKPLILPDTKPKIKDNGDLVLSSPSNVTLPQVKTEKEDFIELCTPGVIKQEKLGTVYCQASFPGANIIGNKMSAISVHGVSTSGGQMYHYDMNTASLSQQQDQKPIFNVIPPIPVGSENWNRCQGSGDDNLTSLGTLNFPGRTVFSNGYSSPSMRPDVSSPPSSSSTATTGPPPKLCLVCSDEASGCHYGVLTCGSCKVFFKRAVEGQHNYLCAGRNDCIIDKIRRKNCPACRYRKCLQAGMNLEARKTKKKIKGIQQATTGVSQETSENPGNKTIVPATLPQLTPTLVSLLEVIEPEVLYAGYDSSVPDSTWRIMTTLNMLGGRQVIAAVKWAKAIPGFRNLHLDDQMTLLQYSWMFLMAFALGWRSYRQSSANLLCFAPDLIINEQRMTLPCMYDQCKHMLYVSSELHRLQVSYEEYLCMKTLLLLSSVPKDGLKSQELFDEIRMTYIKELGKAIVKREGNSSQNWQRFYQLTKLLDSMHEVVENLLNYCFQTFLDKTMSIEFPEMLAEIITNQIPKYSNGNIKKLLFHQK
Method in brief: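 MG-63 human osteosarcoma cells plated at 20000/well in DMEM/F-12 with 1% charcoal-filtered FBS and 10 μg/mL vitamin C. Medium refreshed next day, then vitamin D (10 nM final) added with compound (2 × 10−6 to 10−10 M), duplicates. Incubated 48 h at 37 °C; supernatant osteocalcin measured by Gla-type ELISA. Vitamin D-only wells = 100%. Max efficacy at 2 μM is relative to dexamethasone (100%).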

C[C@]12C=CC(=O)C=C1CC[C@@H]1[C@@H]2[C@@H](O)C[C@@]2(C)[C@H]1CC[C@]2(O)C(=O)CO [PREDNISOLONE]
Activity (Mus musculus [1]): -22%
Activity (Mus musculus [2]): -13%
Activity (Mus musculus [3]): -18%
Activity (Mus musculus [4]): -9%
Activity (Mus musculus [5]): 703%
Activity (Mus musculus [6]): 36%
Activity (Mus musculus [7]): 103%
Activity (Mus musculus [8]): 62%
Activity (Mus musculus [9]): 54%
Activity (Mus musculus [10]): 30%
Activity (Mus musculus [11]): 44%
Activity (Mus musculus [12]): 39%
Activity (Mus musculus [13]): 226%
Activity (Mus musculus [14]): 21%
Activity (Mus musculus [15]): 71%
Activity (Mus musculus [16]): 30%
Activity (Mus musculus [17]): 68%
Activity (Mus musculus [18]): 48%
Activity (Mus musculus [19]): -90%
Activity (Mus musculus [20]): -55%
Activity (Mus musculus [21]): -78%
Activity (Mus musculus [22]): -43%
Emax [23]: 78%
